PMC10249145 (Cardiovascular & hematological agents in medicinal chemistry, 2023)
Where a name gives a salt, the structure may show the parent alone.

Assays:
human plasma [1] = details: normal human plasma, positive controls; cited from earlier work
human plasma [2] = details: normal human plasma, positive controls; cited from earlier work; remark: listed apart in the source
human FXIIa [3] = target: T1, human FXIIa (Homo sapiens, UniProt P00748); assay: Direct inhibition of human FXIIa, chromogenic substrate hydrolysis assay; assay type: biochemical
T1 sequence (P00748 20-615): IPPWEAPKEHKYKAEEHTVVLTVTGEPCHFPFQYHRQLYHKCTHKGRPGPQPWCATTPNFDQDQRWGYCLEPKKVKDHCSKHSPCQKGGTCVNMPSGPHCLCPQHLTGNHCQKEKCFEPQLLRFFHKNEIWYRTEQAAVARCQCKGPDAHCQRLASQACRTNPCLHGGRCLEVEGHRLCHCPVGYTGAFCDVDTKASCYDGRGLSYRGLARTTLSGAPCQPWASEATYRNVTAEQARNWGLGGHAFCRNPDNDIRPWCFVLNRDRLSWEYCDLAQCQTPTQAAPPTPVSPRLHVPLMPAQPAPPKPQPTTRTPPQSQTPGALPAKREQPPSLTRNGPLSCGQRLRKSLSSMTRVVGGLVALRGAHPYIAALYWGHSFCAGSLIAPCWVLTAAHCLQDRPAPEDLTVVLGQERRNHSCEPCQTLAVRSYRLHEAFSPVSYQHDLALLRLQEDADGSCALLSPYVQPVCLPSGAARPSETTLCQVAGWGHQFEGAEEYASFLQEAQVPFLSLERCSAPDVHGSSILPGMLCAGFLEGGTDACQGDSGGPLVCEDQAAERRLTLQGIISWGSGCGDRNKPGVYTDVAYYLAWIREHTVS
Summary of the method: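 Human FXIIa (stock 200 nM) was preincubated for 5 min with test compound or vehicle in Tris-HCl pH 7.4 with NaCl, 2.5 mM CaCl2, 0.1% PEG8000 and 0.02% Tween80 at 37 °C. Spectrozyme FXIIa (stock 5 mM) was then added. Twelve in-well concentrations (500–0.0025 μM) were tested. Residual activity was taken from the initial A405 rate, and a logistic fit gave IC50, efficacy and Hill slope (±1 S.E.).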

FXa [4] = target: FXa (Homo sapiens, UniProt P00742, DEL180-234); assay: Inhibition of FXa, chromogenic substrate hydrolysis assay; assay type: biochemical
Summary of the method: (§1)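 In-well FXa was about 1.09 nM with Spectrozyme FXa at 125 μM (from KM), in pH 7.4 Tris-HCl containing NaCl, 2.5 mM CaCl2, 0.1% PEG8000 and 0.02% Tween80. Several test compound concentrations were used; residual activity was fitted with a logistic equation for IC50 where inhibition was concentration-dependent.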

FXa [5] = assay: as above; assay type: biochemical, human; details: ratio of IC50 values
Summary of the method: as §1

human plasma [6] = assay: Prothrombin time; assay type: biochemical; details: normal human plasma; highest concentration tested about 980 μM
Summary of the method: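 Thromboplastin-D was reconstituted in distilled water and warmed to 37 °C. Citrated pooled normal human plasma was incubated with test compound (solutions of 0–983 μM as added) for 30 s at 37 °C. Clotting was started by adding the prewarmed thromboplastin-D and the clotting time was read on a fibrometer. The concentration giving a 1.5-fold increase in PT was derived. Values are means of three experiments.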

bovine trypsin = target: T2, bovine trypsin (Bos taurus, UniProt P00760); assay: Inhibition of trypsin, chromogenic substrate hydrolysis assay; assay type: biochemical
T2 sequence (P00760 24-246): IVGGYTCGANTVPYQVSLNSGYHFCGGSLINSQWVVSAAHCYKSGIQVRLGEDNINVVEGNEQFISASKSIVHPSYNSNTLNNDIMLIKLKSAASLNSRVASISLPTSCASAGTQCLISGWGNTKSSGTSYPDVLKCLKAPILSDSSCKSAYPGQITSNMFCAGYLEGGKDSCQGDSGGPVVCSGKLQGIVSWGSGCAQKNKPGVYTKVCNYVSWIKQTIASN
Summary of the method: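 Bovine trypsin at 500 ng/mL with S-2222 at 650 μM in-well (substrate level from KM), in pH 7.4 Tris-HCl containing NaCl, CaCl2, PEG8000 and Tween80. Residual activity was measured at several test compound concentrations, with logistic fitting for IC50 where inhibition was concentration-dependent.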

bovine α-chymotrypsin [7] = target: bovine α-chymotrypsin (Bos taurus, UniProt P00766, DEL14-15/DEL147-148); assay: Inhibition of chymotrypsin, chromogenic substrate hydrolysis assay; assay type: biochemical
Summary of the method: (§2)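 Bovine α-chymotrypsin at 500 ng/mL with N-succinyl-Ala-Ala-Pro-Phe-p-nitroanilide at 910 μM in-well (from KM), in pH 7.4 Tris-HCl with NaCl, CaCl2, PEG8000 and Tween80. Residual activity was measured over several test compound concentrations, with logistic fitting for IC50 where inhibition was concentration-dependent.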

bovine α-chymotrypsin [8] = assay: as above; assay type: biochemical; details: ratio of IC50 values
Summary of the method: as §2

human plasma [9] = assay: Activated partial thromboplastin time; assay type: biochemical; details: normal human plasma, ellagic acid APTT reagent
Summary of the method: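 Citrated pooled normal human plasma was mixed with test compound (solutions of 0–983 μM as added) and prewarmed ellagic acid APTT reagent (0.2%). After 4 min at 37 °C, clotting was started with prewarmed 25 mM CaCl2 and the clotting time was read on a fibrometer. The concentration giving a 1.5-fold increase in APTT was derived. Values are means of three experiments.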

FVIIa/tissue factor [10] = assay: Inhibition of FVIIa/tissue factor, chromogenic substrate hydrolysis assay; assay type: biochemical, human; details: ratio of IC50 values
Summary of the method: (§3)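 FVIIa/tissue factor: enzyme about 8 nM with Spectrozyme VIIa at 1000 μM in-well, chosen from KM. Buffer was pH 7.4 Tris-HCl with NaCl, 2.5 mM CaCl2, 0.1% PEG8000 and 0.02% Tween80. Residual chromogenic activity was measured at several test compound concentrations, and a logistic fit gave IC50 where inhibition was concentration-dependent.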

FVIIa/tissue factor [11] = target: T3, FVIIa/tissue factor (Homo sapiens, UniProt P08709); assay: as above; assay type: biochemical
T3 sequence (P08709 61-466): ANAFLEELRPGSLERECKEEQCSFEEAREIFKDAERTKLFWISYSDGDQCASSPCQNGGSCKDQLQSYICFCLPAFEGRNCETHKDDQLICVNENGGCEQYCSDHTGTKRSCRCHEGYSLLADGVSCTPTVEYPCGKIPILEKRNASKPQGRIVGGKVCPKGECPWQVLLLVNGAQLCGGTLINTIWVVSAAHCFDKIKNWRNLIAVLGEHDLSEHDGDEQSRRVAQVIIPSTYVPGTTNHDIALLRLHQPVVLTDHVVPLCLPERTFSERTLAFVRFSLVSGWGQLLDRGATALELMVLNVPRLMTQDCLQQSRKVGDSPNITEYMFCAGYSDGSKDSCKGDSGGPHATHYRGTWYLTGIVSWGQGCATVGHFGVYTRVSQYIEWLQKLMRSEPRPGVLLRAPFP
Summary of the method: as §3

human plasma kallikrein [12] = target: human plasma kallikrein (Homo sapiens, UniProt P03952); assay: Inhibition of plasma kallikrein, chromogenic substrate hydrolysis assay; assay type: biochemical
Summary of the method: (§4)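 Human plasma kallikrein was used at about 3 nM with Spectrozyme PK at 100 μM (in-well, set from KM), in pH 7.4 Tris-HCl with NaCl, CaCl2, PEG8000 and Tween80. Residual activity was measured at several test compound concentrations; IC50 was fitted by logistic equation where inhibition was concentration-dependent.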

human plasma kallikrein [13] = assay: as above; assay type: biochemical; details: ratio of IC50 values
Summary of the method: as §4

human plasmin [14] = assay: Inhibition of plasmin, chromogenic substrate hydrolysis assay; assay type: biochemical; details: ratio of IC50 values
Summary of the method: (§5)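 Human plasmin at about 20 nM with Spectrozyme PL at 50 μM in-well (set from KM), in pH 7.4 Tris-HCl with NaCl, 2.5 mM CaCl2, 0.1% PEG8000 and 0.02% Tween80. Residual activity was measured at several test compound concentrations, and a logistic fit gave IC50, efficacy and Hill slope.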

human plasmin [15] = target: human plasmin (Homo sapiens, UniProt P00747); assay: as above; assay type: biochemical
Summary of the method: as §5

thrombin [16] = target: thrombin (Homo sapiens, UniProt P00734); assay: Inhibition of thrombin, chromogenic substrate hydrolysis assay; assay type: biochemical
Summary of the method: (§6)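 Thrombin at about 6 nM with Spectrozyme TH at 50 μM (in-well), in pH 7.4 Tris-HCl buffer with NaCl, CaCl2, PEG8000 and Tween80. Substrate level was set from its KM. Residual activity was measured across several test compound concentrations, and a logistic fit of concentration-dependent inhibition gave IC50, efficacy and Hill slope.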

thrombin [17] = assay: as above; assay type: biochemical, human; details: ratio of IC50 values
Summary of the method: as §6

human FXIIa [18] = target: T1, human FXIIa; assay: Affinity to human FXIIa by intrinsic tryptophan fluorescence spectroscopy; assay type: binding
Summary of the method: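 Test compound (100 μM) was titrated into human FXIIa (350 nM) in 50 mM Tris-HCl pH 7.4 with 150 mM NaCl and 0.1% PEG8000 at 37 °C. Intrinsic tryptophan fluorescence was read at λem 348 nm (λex 280 nm). The fluorescence change was fitted to a quadratic equilibrium binding equation to give Kd.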

FXIa [19] = target: FXIa (Homo sapiens, UniProt P03951); assay: Inhibition of FXIa, chromogenic substrate hydrolysis assay; assay type: biochemical
Summary of the method: (§7)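 Human FXIa activity was measured with chromogenic substrate S-2366 in pH 7.4 Tris-HCl with NaCl, 2.5 mM CaCl2, 0.1% PEG8000 and 0.02% Tween80. Residual activity was measured at several test compound concentrations, and a logistic fit gave IC50, efficacy and Hill slope.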

FXIa [20] = assay: as above; assay type: biochemical, human; details: ratio of IC50 values
Summary of the method: as §7

FIXa [21] = assay: Inhibition of FIXa, chromogenic substrate hydrolysis assay; assay type: biochemical, human; details: ratio of IC50 values
Summary of the method: (§8)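 FIXa assay: about 89 nM enzyme and 850 μM Spectrozyme FIXa (in-well, level set from KM), in pH 7.4 Tris-HCl with NaCl, CaCl2, PEG8000 and Tween80. Residual activity was measured at several test compound concentrations and fitted with a logistic equation for IC50 where inhibition was concentration-dependent.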

FIXa [22] = target: FIXa (Homo sapiens, UniProt P00740, DEL192-226); assay: as above; assay type: biochemical
Summary of the method: as §8

human FXIIa [23] = target: T1, human FXIIa; assay: Inhibition of FXIIa-mediated activation of FXI to FXIa; assay type: biochemical
Summary of the method: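 Zymogen FXI (4 μM as added), human FXIIa (200 nM as added) and test compound (1000–0.32 μM as added) were combined in Tris-HCl pH 7.4 at 37 °C. After 5 min, S-2366 (stock 6.9 mM) was added. The FXIa generated was measured as the initial A405 rate. A logistic fit of relative residual activity gave IC50 and efficacy.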

[24] = human FXIIa, pH 7.4, 37 °C, ± 1 S.E.

Chain of FXIa (Homo sapiens, UniProt P03951) (P03951 19-625): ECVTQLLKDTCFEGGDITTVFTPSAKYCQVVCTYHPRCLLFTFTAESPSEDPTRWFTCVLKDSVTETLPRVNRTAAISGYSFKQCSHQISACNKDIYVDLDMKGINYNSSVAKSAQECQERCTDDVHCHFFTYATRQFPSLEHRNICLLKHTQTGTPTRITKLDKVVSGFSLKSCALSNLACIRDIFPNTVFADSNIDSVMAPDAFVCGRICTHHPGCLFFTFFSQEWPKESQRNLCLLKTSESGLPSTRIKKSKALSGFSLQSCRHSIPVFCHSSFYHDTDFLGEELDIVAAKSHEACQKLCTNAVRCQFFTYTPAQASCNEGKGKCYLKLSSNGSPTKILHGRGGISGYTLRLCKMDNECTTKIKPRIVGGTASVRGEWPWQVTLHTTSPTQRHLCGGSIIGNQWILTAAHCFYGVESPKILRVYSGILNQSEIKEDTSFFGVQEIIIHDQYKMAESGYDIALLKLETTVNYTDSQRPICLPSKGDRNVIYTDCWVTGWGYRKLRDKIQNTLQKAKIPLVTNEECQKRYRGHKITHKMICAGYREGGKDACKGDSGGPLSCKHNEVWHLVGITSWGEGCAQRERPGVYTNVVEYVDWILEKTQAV
Chain of human plasmin (Homo sapiens, UniProt P00747) (P00747 97-810): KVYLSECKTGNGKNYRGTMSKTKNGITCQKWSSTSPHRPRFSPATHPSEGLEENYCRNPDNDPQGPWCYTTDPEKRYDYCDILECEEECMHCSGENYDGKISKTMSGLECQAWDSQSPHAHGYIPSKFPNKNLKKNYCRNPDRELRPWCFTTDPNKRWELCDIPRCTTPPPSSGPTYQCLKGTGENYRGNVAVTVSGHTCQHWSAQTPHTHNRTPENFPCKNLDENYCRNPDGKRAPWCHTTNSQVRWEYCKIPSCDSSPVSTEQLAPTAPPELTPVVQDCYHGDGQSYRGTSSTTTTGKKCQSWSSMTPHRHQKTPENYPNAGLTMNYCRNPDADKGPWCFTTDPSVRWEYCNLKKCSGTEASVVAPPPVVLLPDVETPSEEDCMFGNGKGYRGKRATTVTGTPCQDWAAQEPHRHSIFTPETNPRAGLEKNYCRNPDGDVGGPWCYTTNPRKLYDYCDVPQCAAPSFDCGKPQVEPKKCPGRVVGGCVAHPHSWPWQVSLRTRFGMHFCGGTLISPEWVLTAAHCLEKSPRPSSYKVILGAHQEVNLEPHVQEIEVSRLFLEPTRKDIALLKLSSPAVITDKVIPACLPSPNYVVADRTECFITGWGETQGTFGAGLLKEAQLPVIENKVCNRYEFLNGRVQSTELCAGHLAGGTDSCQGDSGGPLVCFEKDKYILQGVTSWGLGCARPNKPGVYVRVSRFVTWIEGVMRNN
Chain of human plasma kallikrein (Homo sapiens, UniProt P03952) (P03952 20-638): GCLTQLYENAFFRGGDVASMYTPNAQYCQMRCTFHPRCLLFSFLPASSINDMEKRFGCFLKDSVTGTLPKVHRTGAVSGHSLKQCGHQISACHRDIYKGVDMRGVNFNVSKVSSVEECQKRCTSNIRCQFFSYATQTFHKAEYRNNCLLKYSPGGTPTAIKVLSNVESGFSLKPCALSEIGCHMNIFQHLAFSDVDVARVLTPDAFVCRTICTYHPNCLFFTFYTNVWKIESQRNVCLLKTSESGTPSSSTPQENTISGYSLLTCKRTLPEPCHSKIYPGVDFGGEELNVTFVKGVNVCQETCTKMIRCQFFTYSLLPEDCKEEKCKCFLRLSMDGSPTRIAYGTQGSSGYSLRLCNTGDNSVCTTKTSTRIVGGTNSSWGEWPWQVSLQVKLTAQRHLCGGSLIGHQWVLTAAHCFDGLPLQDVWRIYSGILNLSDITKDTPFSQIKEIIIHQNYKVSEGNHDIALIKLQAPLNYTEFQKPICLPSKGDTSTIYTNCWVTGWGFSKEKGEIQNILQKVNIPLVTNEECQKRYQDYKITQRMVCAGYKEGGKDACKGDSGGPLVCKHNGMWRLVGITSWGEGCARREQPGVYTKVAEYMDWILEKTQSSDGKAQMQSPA

## CC1CNc2c(cccc2S(=O)(=O)N[C@@H](CCCNC(=N)N)C(=O)N2CC[C@@H](C)C[C@@H]2C(=O)O)C1 (stereo partly drawn) [Argatroban HCl]
Human plasma [1]
  APTT (EC×1.5): ~0.19 μM^b
Human plasma [2]
  PT (EC×1.5): ~0.13 µM

## COC(=O)c1nc(N)n(C(=O)c2ccccc2)n1 [Inhibitor 2, Methyl 5-amino-1-benzoyl-1H-1,2,4-triazole-3-carboxylate]
Human FXIIa [3]; FXIIa IC50 relative to inhibitor 1
  decrease in the inhibition potency: ~ 2.2 fold
Human FXIIa [3]; [24]
  DeltaY (efficacy of inhibition): 92.2 ± 3.1%
  HS (Hill slope): 1.09 ± 0.14

## COC(=O)c1nc(N)n(C(=O)c2ccc(C(C)(C)C)cc2)n1 [Inhibitor 1, Methyl 5-amino-1-(4-(tert-butyl)benzoyl)-1H-1,2,4-triazole-3-carboxylate]
FXa [4]
  IC50: > 577 µM
FXa [5]
  selectivity to FXIIa over FXa: at least 4545 fold
Human plasma [6]
  PT (EC×1.5), concentration required to increase PT by 1.5-fold: not significantly affected
Bovine trypsin
  IC50: > 1000 µM
Bovine trypsin; ratio of IC50 values
  selectivity to FXIIa over trypsin: at least 4545 fold
Human FXIIa [3]; [24]
  HS (Hill slope): 1.7 ± 0.4
Bovine α-chymotrypsin [7]
  IC50: > 1000 µM
Bovine α-chymotrypsin [8]
  selectivity to FXIIa over α-chymotrypsin: at least 4545 fold
Human plasma [9]
  APTT (EC×1.5), concentration required to increase APTT by 1.5-fold: ~340 µM
Human plasma [9]; listed as 1
  APTT (EC×1.5), concentration required to increase APTT by 1.5-fold: ~ 340 μM
FVIIa/tissue factor [10]
  selectivity to FXIIa over FVIIa/TF: at least 4545 fold
FVIIa/tissue factor [11]
  IC50: > 1000 µM
Human plasma kallikrein [12]
  IC50: > 500 µM
Human plasma kallikrein [13]
  selectivity to FXIIa over plasma kallikrein: at least 4545 fold
Human plasmin [14]
  selectivity index to human FXIIa over plasmin: 756 fold
Human plasmin [15]
  IC50: 83.2 ± 37 µM
Human plasmin [15]; Plasmin
  DeltaY (efficacy of inhibition): 25 ± 12%
  HS (Hill slope): 1.4 ± 1.6
Thrombin [16]
  IC50: 235 ± 52.5 µM
Thrombin [16]; Thrombin
  DeltaY (efficacy of inhibition): 106 ± 7%
  HS (Hill slope): 0.4 ± 0.1
Thrombin [17]
  selectivity index to human FXIIa over thrombin: 2137 fold
Human FXIIa [18]
  Kd: 0.98 ± 0.13 µM
FXIa [19]
  IC50: 16.8 ± 6.7 µM
FXIa [19]; FXIa
  DeltaY (efficacy of inhibition): 32 ± 11%
  HS (Hill slope): 1.9 ± 2.8
FXIa [20]
  selectivity index to human FXIIa over FXIa: 153 fold
FIXa [21]
  selectivity to FXIIa over FIXa: at least 4545 fold
FIXa [22]
  IC50: > 1000 µM
Human FXIIa [23]
  IC50: ~2 µM
Human FXIIa [23]; residual FXIa activity by S-2366, pH 7.4, 37 °C
  efficacy of FXIIa inhibition using the macromolecule substrate FXI: ~ 41%
